Molecules are shown by their SMILES.

Assay [1] deals with T1, Adenosine receptor A1 (Rattus norvegicus, UniProt P25099).
T1 sequence (P25099 whole entry): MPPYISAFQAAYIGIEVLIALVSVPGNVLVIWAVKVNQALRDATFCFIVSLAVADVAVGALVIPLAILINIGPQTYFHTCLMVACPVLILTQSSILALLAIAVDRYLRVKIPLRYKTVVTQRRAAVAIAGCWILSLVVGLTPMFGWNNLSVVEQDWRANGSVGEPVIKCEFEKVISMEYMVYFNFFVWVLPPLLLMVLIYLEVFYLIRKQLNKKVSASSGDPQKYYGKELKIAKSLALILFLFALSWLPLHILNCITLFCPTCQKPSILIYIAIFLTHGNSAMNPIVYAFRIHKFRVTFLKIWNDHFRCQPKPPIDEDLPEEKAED
The assay can be described thus: Affinity for adenosine A1 receptor was determined, in the absence of GTP in rat cortical membrane. It is filed as cell membranes. Summed up:
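Rat cerebral cortex membranes were used for displacement of the tritiated antagonist [3H]DPCPX. GTP shift is the apparent Ki with GTP divided by the apparent Ki without GTP. There were three or four independent experiments, each in duplicate.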

Assay [2] has as its target T2, Adenosine receptor A1 (Rattus norvegicus) (UniProt P25099).
T2 sequence (whole entry): T1 sequence (P25099 whole entry)
The assay can be described thus: GTP shift ratio of the apparent Ki values in the presence and absence of GTP. In a few lines:
(§1)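 Rat cerebral cortex membranes were used for displacement of the tritiated antagonist [3H]DPCPX. Assays were run with and without 1 mM GTP, and Ki values were derived from the displacement data. GTP shift is the apparent Ki with GTP divided by the apparent Ki without GTP. There were three or four independent experiments, each in duplicate.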

Assay [3] deals with T1, Adenosine receptor A1. Nature of the assay: Affinity for adenosine A1 receptor was determined, in the presence of GTP in rat brain cortex. Format: tissue-based. Summed up: as §1
For a further assay, the target named is Adenosine receptor A2a (Rattus norvegicus, UniProt P30543). The assay can be described thus: Affinity for adenosine A2a receptor was determined on rat striatal membrane using [3H]-CGS- 21680 as radioligand. Details: species or system Striatum. In a few lines: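 Rat striatal membranes were used for displacement of [3H]CGS 21680 as radioligand, and Ki values were derived from the displacement data. There were three or four independent experiments, each performed in duplicate.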

Assay [4] addresses Adenosine receptor A2a (Rattus norvegicus) (UniProt P30543). The assay can be described thus: Affinity for adenosine A2a receptor of rat striatal membrane using [3H]-CGS- 21680 at 10e-5 M. In a few lines: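 On rat striatal membranes with [3H]CGS 21680 as radioligand, the value is the percentage of radioligand still bound to the receptor in the presence of 10⁻⁵ M test ligand.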

Adenosine receptor A2a, sequence (P30543 whole entry): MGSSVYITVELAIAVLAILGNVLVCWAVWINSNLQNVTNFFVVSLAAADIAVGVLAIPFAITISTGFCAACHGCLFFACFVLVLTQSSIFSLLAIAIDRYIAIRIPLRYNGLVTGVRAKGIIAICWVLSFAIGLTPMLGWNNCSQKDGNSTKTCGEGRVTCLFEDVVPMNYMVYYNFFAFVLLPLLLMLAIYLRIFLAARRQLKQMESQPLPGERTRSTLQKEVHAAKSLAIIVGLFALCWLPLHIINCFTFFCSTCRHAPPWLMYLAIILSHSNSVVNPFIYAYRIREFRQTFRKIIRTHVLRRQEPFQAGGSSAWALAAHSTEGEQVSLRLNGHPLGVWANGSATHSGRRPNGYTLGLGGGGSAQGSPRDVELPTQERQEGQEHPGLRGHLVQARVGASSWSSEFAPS
Adenosine receptor A2a (Rattus norvegicus), sequence (P30543 whole entry): as above

Take `O=C(CCCc1ccccc1)N[C@H]1C(CO)O[C@@H](n2cnc3c(NC4CCCC4)ncnc32)[C@@H]1O` (single isomer, unassigned): the Ki (usually a dissociation constant, usually derived from enzyme kinetics or from competition with a known ligand) at Adenosine receptor A1 [1] is 130 nM; on Adenosine receptor A1 [3], 100 nM; at Adenosine receptor A2a, 650 nM. For the same compound, the Ratio in assay [2] came to 0.94.

Consider `OC[C@@H]1C[C@@H](O)[C@H](n2cnc3c(NC4CCCC4)ncnc32)O1`, for which the Ratio in assay [2] came out at 4.3.

Take `Nc1ncnc2c1ncn2C1OC(CO)[C@H](NC(=O)CCCCc2ccccc2)C1O` (stereo partly drawn): the Ki at Adenosine receptor A1 [1] is 7840 nM; at Adenosine receptor A1 [3], 5740 nM; on Adenosine receptor A2a, 4660 nM. Further, the Ratio in assay [2] came out at 0.73.

Regarding `Nc1ncnc2c1ncn2[C@@H]1OC(CO)[C@H](NC(=O)CCOc2ccccc2)[C@H]1O` (single isomer, unassigned), the Ratio in assay [2] stood at 0.74. The Ki on Adenosine receptor A1 [3] was found to be 12600 nM; at Adenosine receptor A2a, 11800 nM.

Take `O=C(N[C@H]1C(CO)O[C@@H](n2cnc3c(NC4CCCC4)ncnc32)[C@@H]1O)c1ccc(Cl)c(Cl)c1` (single isomer, unassigned): in assay [2], the Ratio was determined as 0.73. The compound further returned a Ki on Adenosine receptor A2a of 2020 nM.

For the compound `Cc1ccc(C(=O)N[C@H]2C(CO)OC(n3cnc4c(NC5CCCC5)ncnc43)C2O)cc1` (stereo partly drawn), the values for the inhibition constant (Ki) at Adenosine receptor A1 [1], at Adenosine receptor A1 [3] and on Adenosine receptor A2a were 83 nM, 68 nM and 790 nM, respectively. The Ratio in assay [2] stood at 0.84.

With `[N-]=[N+]=N[C@@H]1[C@@H](O)[C@H](n2cnc3c(NC4CCCC4)ncnc32)O[C@@H]1CO`, the inhibition constant (Ki) on Adenosine receptor A1 [1] stood at 8470 nM; on Adenosine receptor A1 [3], 11200 nM; on Adenosine receptor A2a, 2410 nM. Moreover, the Ratio in assay [2] was determined as 1.4.

Take `Nc1ncnc2c1ncn2[C@@H]1O[C@H](CO)C[C@H]1O`: the Ratio in assay [2] turned out to be 2.1.

On to `O=C(CCc1ccccc1)N[C@H]1C(CO)O[C@@H](n2cnc3c(NC4CCCC4)ncnc32)[C@@H]1O` (single isomer, unassigned), for which the figures for the Ki at Adenosine receptor A1 [1], at Adenosine receptor A1 [3] and at Adenosine receptor A2a were 370 nM, 350 nM and 7940 nM, respectively. In assay [2], the Ratio was 0.99.

On to `O=C(N[C@H]1C(CO)O[C@@H](n2cnc3c(NC4CCCC4)ncnc32)[C@@H]1O)c1ccc(Cl)cc1` (single isomer, unassigned), for which the Ki is 110 nM on Adenosine receptor A1 [1], 81 nM on Adenosine receptor A1 [3] and 580 nM on Adenosine receptor A2a. For the same compound, the Ratio in assay [2] was 0.87.

Regarding `Cc1ccc(C(=O)N[C@H]2C(CO)O[C@@H](n3cnc4c(NC5CCCC5)ncnc43)[C@@H]2O)cc1C` (single isomer, unassigned), the Ratio in assay [2] came to 0.73. This compound gave a Ki on Adenosine receptor A2a of 3680 nM.

As to `O=C(CCCC1CCCCC1)N[C@H]1C(CO)OC(n2cnc3c(NC4CCCC4)ncnc32)C1O` (stereo partly drawn), the Ki was determined as 190 nM at Adenosine receptor A1 [1] and 150 nM at Adenosine receptor A1 [3]. Further, the Ratio in assay [2] turned out to be 0.8. In assay [4], this compound showed a percent radioligand bound of 74%.

As to `O=C(N[C@H]1C(CO)O[C@@H](n2cnc3c(NC4CCCC4)ncnc32)[C@@H]1O)c1ccc([N+](=O)[O-])cc1` (single isomer, unassigned), the figures for the Ki at Adenosine receptor A1 [1], at Adenosine receptor A1 [3] and at Adenosine receptor A2a were 820 nM, 740 nM and 6850 nM, respectively. Besides, the Ratio in assay [2] is 0.91.

As to `Nc1ncnc2c1ncn2[C@@H]1OC(CO)[C@H](NC(=O)c2ccccc2)[C@H]1O` (single isomer, unassigned), the inhibition constant Ki at Adenosine receptor A1 [1] was 10900 nM; at Adenosine receptor A1 [3], 11100 nM; at Adenosine receptor A2a, 2470 nM. In addition, in assay [2], the Ratio was determined as 1.1.

On to `Nc1ncnc2c1ncn2[C@@H]1OC(CO)[C@H](NC(=O)CCCC2CCCCC2)[C@H]1O` (single isomer, unassigned), for which the figures for the Ki on Adenosine receptor A1 [1], at Adenosine receptor A1 [3] and at Adenosine receptor A2a were 3590 nM, 2680 nM and 1770 nM, respectively. In assay [2], the Ratio is 0.75.

On to `O=C(Cc1ccccc1)N[C@H]1C(CO)OC(n2cnc3c(NC4CCCC4)ncnc32)C1O` (stereo partly drawn), for which the Ki at Adenosine receptor A1 [1] was 850 nM; on Adenosine receptor A1 [3] it was 770 nM. In addition, the Ratio in assay [2] turned out to be 0.95. The compound further displayed a percent radioligand bound in assay [4] of 50%.

Take `O=C(CCCCc1ccccc1)N[C@H]1C(CO)O[C@@H](n2cnc3c(NC4CCCC4)ncnc32)[C@@H]1O` (single isomer, unassigned): the Ki amounted to 240 nM on Adenosine receptor A1 [1], 200 nM on Adenosine receptor A1 [3] and 4230 nM on Adenosine receptor A2a. For the same compound, the Ratio in assay [2] was 0.83.

As to `O=C(N[C@H]1C(CO)O[C@@H](n2cnc3c(NC4CCCC4)ncnc32)[C@@H]1O)c1ccccc1` (single isomer, unassigned), the Ratio in assay [2] is 0.8. Also, the Ki on Adenosine receptor A2a was 2760 nM.

For the compound `COc1ccc(C(=O)N[C@H]2C(CO)OC(n3cnc4c(NC5CCCC5)ncnc43)C2O)cc1` (stereo partly drawn), the inhibition constant Ki is 200 nM at Adenosine receptor A1 [1], 130 nM on Adenosine receptor A1 [3] and 770 nM on Adenosine receptor A2a. Also, the Ratio in assay [2] amounted to 0.77.

The values above are taken from ChEMBL document CHEMBL1130233, “N6-cyclopentyl-3'-substituted-xylofuranosyladenosines: a new class of non-xanthine adenosine A1 receptor antagonists” (J Med Chem, 1997).
